The species entered for assay [1] is Felis catus. The experiment in a line: The mean area between curves for pupil diameter between treated and control eyes. The effect was tested in cats at a dose of 10.0 (ug/eye). Type of assay: functional. In outline: (§1)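 Trained female cats, 2–3 kg, were dosed unilaterally with one 20 µL topical drop of drug in 0.9% NaCl/0.5% polysorbate 80, with vehicle in the contralateral eye. Horizontal pupil diameter was measured with a millimetre ruler under constant 10 lux illumination before dosing and at 1, 3, 6 and 23 h. Reported as maximal treated–control difference or as area between curves, per animal.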

Assay [2] is filed under the species Felis catus. Description: The mean area between curves for Intraocular Pressure (IOP) measured in treated and control eyes. The effect was tested in cats at a dose of 3.0 (ug/eye). Format: functional. In outline: (§2)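 Domestic female cats, 2–3 kg, trained for IOP measurement. One eye received a topical drop (20 µL) of drug in 0.9% NaCl with 0.5% polysorbate 80; the other eye received vehicle. IOP was read by pneumatonometer under oxibuprocain local anaesthesia before dosing and at 1, 3, 6 and 23 h. The maximal treated-minus-control difference was taken. Area between curves is the treated-eye AUC minus control-eye AUC, per animal.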

For assay [3], the system named is Monkey. Description: The maximal difference in Intraocular Pressure (IOP) measured in treated and control eyes. The effect was tested in monkey at a dose of 1.0 (ug/eye). Type of assay: functional, Cercopithecidae. In outline: (§3)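 Cynomolgus monkeys trained for IOP measurement were sedated with ketamine (2–3 mg/kg) for transport and seated in restraint chairs under oxibuprocain local anaesthesia. One eye received a 10 µL drop of drug in 0.9% NaCl/0.5% polysorbate 80; the fellow eye received vehicle. IOP was read by pneumatonometer calibrated for monkey eyes before dosing and at 1, 2, 4 and 6 h. Matched-pair t test, n = 6.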

The species named for assay [4] is Felis catus. Description: The mean ocular irritation in the treated eyes. An arbitrary scale of from 0 to 3 was used, 0 indicates absence of irritation and 3 complete closure of the lids. The effect was tested in cats at a dose of 1.0 (ug/eye). Type of assay: functional. In outline:
(§4)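 Ocular irritation was scored in the treated eye of trained female cats, 2–3 kg. Drug was given as one topical 20 µL drop in 0.9% NaCl with 0.5% polysorbate 80. The contralateral eye got vehicle only.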

The species named for assay [5] is Felis catus. Description: The mean area between curves for pupil diameter between treated and control eyes. The effect was tested in cats at a dose of 3.0 (ug/eye). Type of assay: functional. In outline: as §1
The species entered for assay [6] is Oryctolagus cuniculus. Description: The mean area between curves for conjunctival hyperemia between treated and control eyes. The effect was tested in rabbit at a dose of 0.5 (ug/eye).
The species named for assay [7] is Felis catus. Description: The mean ocular irritation in the treated eyes. An arbitrary scale of from 0 to 3 was used, 0 indicates absence of irritation and 3 complete closure of the lids. The effect was tested in cats at a dose of 3.0 (ug/eye). Type of assay: functional. In outline: as §4
The species entered for assay [8] is Felis catus. Description: The maximal difference in […] pupil diameter between treated and control eyes. The effect was tested in cats at a dose of 1.0 (ug/eye). Format: functional. In outline:
as §1

For assay [9], the species on record is Felis catus. Description: The maximal difference in Intraocular Pressure (IOP) between treated and control eyes. The effect was tested in cats at a dose of 10.0 (ug/eye). Format: functional. In outline: as §2
Assay [10] is filed under the species Felis catus. Description: The mean ocular irritation in the treated eyes. An arbitrary scale of from 0 to 3 was used, 0 indicates absence of irritation and 3 complete closure of the lids. The effect was tested in cats at a dose of 10.0 (ug/eye). Type of assay: functional. In outline:
as §4

The species entered for assay [11] is Oryctolagus cuniculus. Description: The maximal difference in conjunctival hyperemia between treated and control eyes. The effect was tested in rabbit at a dose of 0.5 (ug/eye).
For assay [12], the species on record is Felis catus. Description: The mean area between curves for Intraocular Pressure (IOP) measured in treated and control eyes. The effect was tested in cats at a dose of 10.0 (ug/eye). Format: functional. In outline:
as §2

Assay [13] is filed under the species Felis catus. The experiment in a line: The mean area between curves for pupil diameter between treated and control eyes. The effect was tested in cats at a dose of 1.0 (ug/eye). Type of assay: functional. In outline: as §1
For assay [14], the species on record is Felis catus. The experiment in a line: The mean area between curves for Intraocular Pressure (IOP) measured in treated and control eyes. The effect was tested in cats at a dose of 1.0 (ug/eye). Format: functional. In outline:
as §2

Assay [15] has as its system Monkey. The experiment in a line: The mean area between curves for Intraocular Pressure (IOP) measured in treated and control eyes. The effect was tested in monkey at a dose of 3.0 (ug/eye). Format: functional, Cercopithecidae. In outline: as §3
The species entered for assay [16] is Felis catus. Description: The maximal difference in Intraocular Pressure (IOP) between treated and control eyes. The effect was tested in cats at a dose of 1.0 (ug/eye). Format: functional. In outline: as §2
For assay [17], the species on record is Felis catus. The experiment in a line: The maximal difference in […] pupil diameter between treated and control eyes. The effect was tested in cats at a dose of 10.0 (ug/eye). Format: functional. In outline: as §1
Assay [18] is filed under the species Felis catus. Description: The maximal difference in Intraocular Pressure (IOP) between treated and control eyes. The effect was tested in cats at a dose of 3.0 (ug/eye). Format: functional. In outline: as §2
Assay [19] has as its system Monkey. Description: The mean area between curves for Intraocular Pressure (IOP) measured in treated and control eyes. The effect was tested in monkey at a dose of 1.0 (ug/eye). Format: functional, Cercopithecidae. In outline: as §3
The subject of assay [20] is Monkey. The experiment in a line: The maximal difference in Intraocular Pressure (IOP) measured in treated and control eyes. The effect was tested in monkey at a dose of 3.0 (ug/eye). Format: functional, Cercopithecidae. In outline: as §3
The species named for assay [21] is Felis catus. Description: The maximal difference in […] pupil diameter between treated and control eyes. The effect was tested in cats at a dose of 3.0 (ug/eye). Format: functional. In outline: as §1
Assay [22] concerns Monkey. The experiment in a line: The maximal difference in Intraocular Pressure (IOP) between treated and control eyes. The effect was tested in monkey at a dose of 3.0 (ug/eye). Format: functional, Cercopithecidae. In outline:
as §3

For assay [23], the system named is Monkey. The experiment in a line: The mean area between curves for Intraocular Pressure (IOP) measured in treated and control eyes. The effect was tested in monkey at a dose of 10.0 (ug/eye). Type of assay: functional, Cercopithecidae. In outline: as §3
For assay [24], the system named is Monkey. The experiment in a line: The maximal difference in Intraocular Pressure (IOP) measured in treated and control eyes. The effect was tested in monkey at a dose of 10.0 (ug/eye). Format: functional, Cercopithecidae. In outline:
as §3

The species entered for assay [25] is Oryctolagus cuniculus. The experiment in a line: The maximal difference in conjunctival hyperemia between treated and control eyes. The effect was tested in rabbit at a dose of 0.1 (ug/eye).
The species named for assay [26] is Oryctolagus cuniculus. Description: The mean area between curves for conjunctival hyperemia between treated and control eyes. The effect was tested in rabbit at a dose of 0.1 (ug/eye).
The species entered for assay [27] is Felis catus. Description: 66 The maximal difference in Intraocular Pressure (IOP) between treated and control eyes. The effect was tested in cats at a dose of 3.0 (ug/eye). Type of assay: functional. In outline: as §2

The record followed here is ChEMBL document CHEMBL1128437, “Derivatives of 17-phenyl-18,19,20-trinorprostaglandin F2 alpha isopropyl ester: potential antiglaucoma agents” (J Med Chem, 1995).

Where only a bound is given, the exact number is not on record here.

With `Cc1cccc(CC[C@H](O)/C=C/[C@@H]2[C@@H](C/C=C\CCCC(=O)OC(C)C)[C@@H](O)C[C@H]2O)c1`, the figures for the “P ABC” value in assay [1], in [5] and in assay [13] were below -149, below -122 and below -85, respectively. The “I ABC” value was 8 in assay [2]; 14.1 in assay [12]; -17 in [14]; -0.1 in [15]; -3.6 in assay [19]. The Imax was below -2.5 mmHg in [3]; 2.3 mmHg in [9]; -1 mmHg in [16]; 1.2 mmHg in [18]; below -0.6 mmHg in [20]. Besides, the Irritation came to 0.3 arbitrary units in assay [4], 0.1 arbitrary units in [7] and 0 arbitrary units in assay [10]. For the same molecule, the “H ABC” value in [6] is below 4.9. In addition, the Pmax was below -6.8 mm in assay [8], below -8.8 mm in assay [17] and below -8.3 mm in assay [21]. This molecule also showed an Hmax in [11] below 1.6.

With `CC(C)OC(=O)CCC/C=C\C[C@@H]1[C@@H](/C=C/[C@@H](O)CCc2ccc(-c3ccco3)cc2)[C@H](O)C[C@@H]1O`, the results for the “I ABC” value in assay [2] and in [15] were -76.1 and 0.5, respectively. In addition, the “P ABC” value in assay [5] was -6. Also, the Imax in assay [22] was 0.3 mmHg; in assay [18] it was below -5 mmHg. The “H ABC” value in [6] is -0.2. Further, in assay [7], the Irritation amounted to 0.6 arbitrary units. In [11], this molecule came in with an Hmax of -0.1. Also, the Pmax in [21] is -0.6 mm.

For the molecule `Cc1ccc(CC[C@H](O)/C=C/[C@@H]2[C@@H](C/C=C\CCCC(=O)OC(C)C)[C@@H](O)C[C@H]2O)cc1`, the “I ABC” value was -28 in [2], -3.5 in [23], -4.3 in [14] and -3.8 in assay [15]. In addition, the Irritation in [4] was found to be 0.2 arbitrary units; in assay [7], 0 arbitrary units. Besides, the “P ABC” value in assay [5] is listed as below -73; in assay [13], below -46. For the same molecule, the “H ABC” value in assay [6] is given as 4.4. For the same molecule, the Pmax is below -3.5 mm in [8] and below -6 mm in assay [21]. Also, in [11], the Hmax is on record as below 1.5. Besides, the Imax in assay [16] is given as -1 mmHg; in assay [18], -1.3 mmHg; in assay [24] it was -1.5 mmHg; in [20] it was below -1.6 mmHg.

With `CC(C)OC(=O)CCC/C=C\C[C@@H]1[C@@H](/C=C/[C@H](O)CCc2ccc(Br)cc2)[C@H](O)C[C@@H]1O`, the figures for the P ABC in assay [1], in assay [5] and in [13] were -23, -2.2 and -27, respectively. In addition, the “I ABC” value is below -17 in [2], -10 in assay [12] and -14 in [14]. Moreover, the Hmax in [25] is listed as 0.2; in [11], below 0.7. Moreover, the Irritation in [4] worked out at 0.5 arbitrary units; in assay [7], 0.2 arbitrary units; in assay [10], 0 arbitrary units. Besides, the “H ABC” value is on record as 0.6 in assay [6] and 0.3 in [26]. For the same molecule, the Pmax in [8] is below -2.2 mm; in assay [17], below -2.3 mm; in assay [21] it was -0.7 mm. Moreover, the results for the Imax in [9], in [16] and in assay [18] were below -2 mmHg, -1 mmHg and below -2 mmHg, respectively.

Turning to `CC(C)OC(=O)CCC/C=C\C[C@@H]1[C@@H](/C=C/[C@@H](O)CCc2ccccc2)[C@H](O)C[C@@H]1O`, the Imax was below -3.3 mmHg in [3], 2.7 mmHg in [16] and -2.9 mmHg in [20]. The Irritation in [4] was found to be 0 arbitrary units. The “H ABC” value in assay [6] is recorded as below -4. The Pmax in [8] was below 9.7 mm. In [11], the Hmax is listed as below 1.5. This molecule also gave a P ABC in assay [13] of -126. Besides, the “I ABC” value was below 36.9 in [14], -5.9 in assay [15] and below -5.8 in [19].

With `CC(C)OC(=O)CCC/C=C\C[C@@H]1[C@@H](/C=C/[C@@H](O)CCc2ccc(-c3ccccc3)cc2)[C@H](O)C[C@@H]1O`, the “I ABC” value was below -99.3 in [2], below 6.1 in [23], -10 in [14] and 3 in assay [15]. Further, the Hmax is 0.2 in assay [25] and below 0.4 in assay [11]. Also, the figures for the Irritation in [4] and in [7] were 0.8 arbitrary units and 1.6 arbitrary units, respectively. Further, the “P ABC” value in assay [5] is given as below -4.9; in assay [13], below -18.3. Also, the figures for the “H ABC” value in assay [6] and in assay [26] were 1.2 and 0.2, respectively. In addition, the values for the Pmax in assay [8] and in assay [21] were below -1.5 mm and -0.8 mm, respectively. In addition, the Imax was -1 mmHg in assay [16], below -6 mmHg in assay [18], below 1.4 mmHg in assay [24] and below 0.8 mmHg in [20].

Consider `CC(C)OC(=O)CCC/C=C\C[C@@H]1[C@@H](/C=C/[C@@H](O)CCc2ccc(-c3ccsc3)cc2)[C@H](O)C[C@@H]1O`, for which the Imax in [27] is -5 mmHg; in [16], below -4 mmHg. Also, the “I ABC” value in assay [2] was below -66; in [14], -63.2. The figures for the Irritation in [4] and in assay [7] were 0.2 arbitrary units and 0.6 arbitrary units, respectively. The “P ABC” value in assay [5] was below -9.2; in assay [13] it was -3.3. Also, the “H ABC” value in [6] is below 0.8. Moreover, the Pmax in assay [8] is -1 mm; in assay [21], below -1.2 mm. In assay [11], this molecule gave an Hmax of 0.3.
